Experiment [1] relates to Trypanosoma brucei. Kind of experiment: Antitrypanosomal activity against wild type Trypanosoma brucei bloodstream form assessed as growth inhibition after 3 days by Alamar blue assay. In kind it is functional, organism-based. To be noted: 72 h. The procedure, abridged: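 Bloodstream-form T. brucei seeded at 1 × 10³ per mL in growth medium with a range of test compound concentrations; 3 days at 37 °C, then alamarBlue added and incubation continued 16 h before reading.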
(Alamar Blue is a resazurin reagent that responds to reducing activity.)

Experiment [2] has as its system Trypanosoma brucei. The experiment is described as follows: Activity of His-tagged Trypanosoma brucei nitroreductase assessed as oxidation of NADH. The procedure, abridged: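 Purified His-tagged T. brucei nitroreductase (TbNTR) incubated with test compound; NADH consumption followed as change in absorbance at 340 nm.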
Experiment [3] concerns Trypanosoma brucei. Kind of experiment: Antitrypanosomal activity against Trypanosoma brucei bloodstream form overexpressing nitroreductase assessed as growth inhibition after 3 days by Alamar blue assay. To be noted: 72 h. It counts as functional, organism-based. The procedure, abridged: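 Bloodstream-form T. brucei induced to express elevated nitroreductase, with non-induced parasites as controls. Parasites seeded at 1 × 10³ mL⁻¹ in growth medium with a range of test-compound concentrations and incubated 3 days at 37 °C. alamarBlue was then added for a further 16 h as the viability read-out.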

The results in this text go back to ChEMBL document CHEMBL2163327, “Design, synthesis, and evaluation of potential prodrugs of DFMO for reductive activation” (Bioorg Med Chem Lett, 2012).

In general, IC50 refers to the midpoint of a concentration-inhibition curve.

Some results are limits rather than exact numbers.

As for `NCCCC(NC(=O)OCc1ccc([N+](=O)[O-])cc1)(C(=O)O)C(F)F` (configuration not stated), in experiment [1], the IC50 is above 100 µM. The Activity in experiment [2] is 42 nmol/min/mg.
Take `NCCCC(N)(C(=O)O)C(F)F` (configuration not stated) [EFLORNITHINE]: in experiment [1], the IC50 amounted to 8.3 µM. Moreover, the Activity in experiment [2] was determined as 21 nmol/min/mg.
In the case of `O=C(NCCCC(NC(=O)OCc1ccc([N+](=O)[O-])cc1)(C(=O)O)C(F)F)OCc1ccc([N+](=O)[O-])cc1` (configuration not stated), in experiment [1], the IC50 was above 100 µM. In experiment [2], the Activity was determined as 140 nmol/min/mg.
For `NC(CCCNC(=O)OCc1ccc([N+](=O)[O-])cc1)(C(=O)O)C(F)F` (configuration not stated), in experiment [1], the IC50 is above 100 µM. Moreover, the Activity in experiment [2] turned out to be 33 nmol/min/mg.
Regarding `NCCCC(N)(C(=O)OCc1ccc([N+](=O)[O-])cc1)C(F)F` (configuration not stated), the IC50 in experiment [1] was above 100 µM. Moreover, the Activity in experiment [2] turned out to be 60 nmol/min/mg.
In the case of `NC(CCCNC(=O)OCc1ccc([N+](=O)[O-])cc1F)(C(=O)O)C(F)F` (configuration not stated), the IC50 in experiment [1] was 39.5 µM; in experiment [3], 39.9 µM. The Activity in experiment [2] stood at 260 nmol/min/mg.
For the compound `NCCCC(N)(C(=O)OCc1ccc([N+](=O)[O-])cc1F)C(F)F` (configuration not stated), the IC50 in experiment [1] is above 100 µM. For the same compound, the Activity in experiment [2] came to 203 nmol/min/mg.
`NCCCC(NC(=O)OCc1ccc([N+](=O)[O-])cc1F)(C(=O)O)C(F)F` (configuration not stated): the IC50 in experiment [1] is above 100 µM. In addition, the Activity in experiment [2] stood at 227 nmol/min/mg.
On to `O=C(NCCCC(NC(=O)OCc1ccc([N+](=O)[O-])cc1F)(C(=O)O)C(F)F)OCc1ccc([N+](=O)[O-])cc1F` (configuration not stated), for which the IC50 in experiment [1] was above 100 µM. Besides, the Activity in experiment [2] worked out at 312 nmol/min/mg.
In the case of `CC1CS(=O)(=O)CCN1/N=C/c1ccc([N+](=O)[O-])o1` (configuration not stated) [NIFURTIMOX], the IC50 in experiment [1] was 1.83 µM; in experiment [3], 0.26 µM. In addition, the Activity in experiment [2] came to 423 nmol/min/mg.
